Assay results taken from ChEMBL document CHEMBL1671686, “Carbapenem-resistant KPC-2-producing Escherichia coli in a Tel Aviv Medical Center, 2005 to 2008” (2010).
Converted amounts (≈) assume the structure as drawn.

Experiments:
Type in all cases: functional
Escherichia coli [1] = experiment: Antimicrobial activity against Escherichia coli isolate 543 expressing beta-lactamase KPC2, CTX-M-15, TEM and PFGE cluster 4 isolated from synovial fluid of patient by vitek-2 method in presence of beta-lactamase inhibitor Tazobactam
Summary of the method: (§1)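 Antibiotic susceptibility of clinical carbapenem-resistant E. coli isolates (collected Feb 2005–Oct 2008) determined on the automated Vitek-2 system.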

Escherichia coli [2] = experiment: Antimicrobial activity against Escherichia coli isolate 157T expressing beta-lactamase KPC2 and PFGE cluster 3 isolated from urine of patient by vitek-2 method in presence of beta-lactamase inhibitor Tazobactam
Summary of the method: (§2)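 Transformants were made by electroporating purified plasmids from clinical isolates into E. coli DH10B. They were selected on LB agar with 100 μg/ml ampicillin and PCR-screened for blaKPC. Susceptibility was then tested on Vitek-2.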

Escherichia coli [3] = experiment: Antimicrobial activity against Escherichia coli isolate 339T expressing beta-lactamase KPC2 and PFGE cluster 5 isolated from peritoneal fluid of patient by vitek-2 method in presence of beta-lactamase inhibitor Tazobactam
Summary of the method: (§3)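 Test strains were E. coli DH10B transformants. Plasmids purified from the clinical isolates were electroporated in, transformants selected on LB agar with 100 μg/ml ampicillin, and colonies PCR-screened for blaKPC. Susceptibility of the transformants was then determined by automated Vitek-2 testing.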

Escherichia coli [4] = experiment: Antimicrobial activity against Escherichia coli isolate 547T expressing beta-lactamase KPC2 and PFGE cluster 4 isolated from blood of patient by vitek-2 method in presence of beta-lactamase inhibitor Tazobactam; summary of the method: as §3
Escherichia coli [5] = experiment: Antimicrobial activity against Escherichia coli isolate 544 expressing beta-lactamase KPC2, TEM and PFGE cluster 4 isolated from abscess of patient by vitek-2 method in presence of beta-lactamase inhibitor Tazobactam; summary of the method: as §1
Escherichia coli [6] = experiment: Antimicrobial activity against Escherichia coli isolate 1679T expressing beta-lactamase KPC2, TEM and PFGE cluster 6 isolated from peritoneal fluid of patient by vitek-2 method in presence of beta-lactamase inhibitor Tazobactam; summary of the method: as §3
Escherichia coli [7] = experiment: Antimicrobial activity against Escherichia coli isolate 339 expressing beta-lactamase KPC2, TEM and PFGE cluster 5 isolated from peritoneal fluid of patient by vitek-2 method in presence of beta-lactamase inhibitor Tazobactam
Summary of the method: (§4)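 Clinical carbapenem-resistant E. coli isolates collected at one hospital, February 2005 to October 2008. […] Susceptibilities came from automated Vitek-2 testing.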

Escherichia coli [8] = experiment: Antimicrobial activity against Escherichia coli isolate 547 expressing beta-lactamase KPC2, TEM and PFGE cluster 4 isolated from blood of patient by vitek-2 method in presence of beta-lactamase inhibitor Tazobactam; summary of the method: as §4
Escherichia coli [9] = experiment: Antimicrobial activity against Escherichia coli isolate 329T expressing beta-lactamase KPC2 and PFGE cluster 2 isolated from blood of patient by vitek-2 method in presence of beta-lactamase inhibitor Tazobactam; summary of the method: as §2
Escherichia coli [10] = experiment: Antimicrobial activity against Escherichia coli isolate 329 expressing beta-lactamase KPC2, CTX-M-2, TEM and PFGE cluster 2 isolated from blood of patient by vitek-2 method in presence of beta-lactamase inhibitor Tazobactam; summary of the method: as §1
Escherichia coli [11] = experiment: Antimicrobial activity against Escherichia coli isolate 386 expressing beta-lactamase KPC2, CTX-M-15, OXA-9, TEM and PFGE cluster 1 isolated from wound of patient by vitek-2 method in presence of beta-lactamase inhibitor Tazobactam; summary of the method: as §1
Escherichia coli [12] = experiment: Antimicrobial activity against Escherichia coli DH10B by vitek-2 method in presence of beta-lactamase inhibitor Tazobactam; conditions: K-12 DH10B
Summary of the method: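 Plasmid-free recipient E. coli DH10B, used as the host for electroporation transformants, was tested for susceptibility on the automated Vitek-2 system.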

Escherichia coli [13] = experiment: Antimicrobial activity against Escherichia coli isolate 360T expressing beta-lactamase KPC2, OXA-9 and PFGE cluster 1 isolated from urine of patient by vitek-2 method in presence of beta-lactamase inhibitor Tazobactam; summary of the method: as §3
Escherichia coli [14] = experiment: Antimicrobial activity against Escherichia coli isolate 360 expressing beta-lactamase KPC2, CTX-M-15, OXA-9, TEM and PFGE cluster 1 isolated from urine of patient by vitek-2 method in presence of beta-lactamase inhibitor Tazobactam; conditions: isolate 360, Urine; summary of the method: as §1
Escherichia coli [15] = experiment: Antimicrobial activity against Escherichia coli isolate 386T expressing beta-lactamase KPC2, OXA-9 and PFGE cluster 1 isolated from wound of patient by vitek-2 method in presence of beta-lactamase inhibitor Tazobactam; summary of the method: as §3
Escherichia coli [16] = experiment: Antimicrobial activity against Escherichia coli isolate 543T expressing beta-lactamase KPC2 and PFGE cluster 4 isolated from synovial fluid of patient by vitek-2 method in presence of beta-lactamase inhibitor Tazobactam; summary of the method: as §2
Escherichia coli [17] = experiment: Antimicrobial activity against Escherichia coli isolate 1679 expressing beta-lactamase KPC2, SHV-12, TEM and PFGE cluster 6 isolated from peritoneal fluid of patient by vitek-2 method in presence of beta-lactamase inhibitor Tazobactam; summary of the method: as §1
Escherichia coli [18] = experiment: Antimicrobial activity against Escherichia coli isolate 157 expressing beta-lactamase KPC2, CTX-M-15, TEM and PFGE cluster 3 isolated from urine of patient by vitek-2 method in presence of beta-lactamase inhibitor Tazobactam; conditions: isolate 157, Urine; summary of the method: as §1
Escherichia coli [19] = experiment: Antimicrobial activity against Escherichia coli isolate 540 expressing beta-lactamase KPC2, TEM and PFGE cluster 4 isolated from synovial fluid of patient by vitek-2 method in presence of beta-lactamase inhibitor Tazobactam; summary of the method: as §4
Escherichia coli [20] = experiment: Antimicrobial activity against Escherichia coli isolate 543 expressing beta-lactamase KPC2, CTX-M-15, TEM and PFGE cluster 4 isolated from synovial fluid of patient by Etest
Escherichia coli [21] = experiment: Antimicrobial activity against Escherichia coli isolate 547T expressing beta-lactamase KPC2 and PFGE cluster 4 isolated from blood of patient by Etest
Summary of the method: (§5)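 Transformant strains. Plasmids purified from the clinical isolates were electroporated into E. coli DH10B. Transformants were selected on LB agar with 100 μg/ml ampicillin, and colonies were PCR-screened for blaKPC before susceptibility testing.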

Escherichia coli [22] = experiment: Antimicrobial activity against Escherichia coli isolate 1679T expressing beta-lactamase KPC2, TEM and PFGE cluster 6 isolated from peritoneal fluid of patient by Etest; summary of the method: as §5
Escherichia coli [23] = experiment: Antimicrobial activity against Escherichia coli isolate 543T expressing beta-lactamase KPC2 and PFGE cluster 4 isolated from synovial fluid of patient by Etest; summary of the method: as §5
Escherichia coli [24] = experiment: Antimicrobial activity against Escherichia coli isolate 157T expressing beta-lactamase KPC2 and PFGE cluster 3 isolated from urine of patient by Etest; summary of the method: as §5
Escherichia coli [25] = experiment: Antimicrobial activity against Escherichia coli isolate 360 expressing beta-lactamase KPC2, CTX-M-15, OXA-9, TEM and PFGE cluster 1 isolated from urine of patient by Etest
Escherichia coli [26] = experiment: Antimicrobial activity against Escherichia coli isolate 547 expressing beta-lactamase KPC2, TEM and PFGE cluster 4 isolated from blood of patient by Etest
Escherichia coli [27] = experiment: Antimicrobial activity against Escherichia coli isolate 386 expressing beta-lactamase KPC2, CTX-M-15, OXA-9, TEM and PFGE cluster 1 isolated from wound of patient by Etest
Escherichia coli [28] = experiment: Antimicrobial activity against Escherichia coli DH10B by Etest; conditions: K-12 DH10B
Escherichia coli [29] = experiment: Antimicrobial activity against Escherichia coli isolate 339 expressing beta-lactamase KPC2, TEM and PFGE cluster 5 isolated from peritoneal fluid of patient by Etest
Escherichia coli [30] = experiment: Antimicrobial activity against Escherichia coli isolate 157 expressing beta-lactamase KPC2, CTX-M-15, TEM and PFGE cluster 3 isolated from urine of patient by Etest
Escherichia coli [31] = experiment: Antimicrobial activity against Escherichia coli isolate 329 expressing beta-lactamase KPC2, CTX-M-2, TEM and PFGE cluster 2 isolated from blood of patient by Etest
Escherichia coli [32] = experiment: Antimicrobial activity against Escherichia coli isolate 360T expressing beta-lactamase KPC2, OXA-9 and PFGE cluster 1 isolated from urine of patient by Etest; summary of the method: as §5
Escherichia coli [33] = experiment: Antimicrobial activity against Escherichia coli isolate 540 expressing beta-lactamase KPC2, TEM and PFGE cluster 4 isolated from synovial fluid of patient by Etest
Escherichia coli [34] = experiment: Antimicrobial activity against Escherichia coli isolate 339T expressing beta-lactamase KPC2 and PFGE cluster 5 isolated from peritoneal fluid of patient by Etest; summary of the method: as §5
Escherichia coli [35] = experiment: Antimicrobial activity against Escherichia coli isolate 386T expressing beta-lactamase KPC2, OXA-9 and PFGE cluster 1 isolated from wound of patient by Etest; summary of the method: as §5
Escherichia coli [36] = experiment: Antimicrobial activity against Escherichia coli isolate 1679 expressing beta-lactamase KPC2, SHV-12, TEM and PFGE cluster 6 isolated from peritoneal fluid of patient by Etest
Escherichia coli [37] = experiment: Antimicrobial activity against Escherichia coli isolate 329T expressing beta-lactamase KPC2 and PFGE cluster 2 isolated from blood of patient by Etest; summary of the method: as §5
Escherichia coli [38] = experiment: Antimicrobial activity against Escherichia coli isolate 544 expressing beta-lactamase KPC2, TEM and PFGE cluster 4 isolated from abscess of patient by Etest

## CCN1CCN(C(=O)N[C@@H](C(=O)N[C@@H]2C(=O)N3[C@@H]2SC(C)(C)[C@@H]3C(=O)O)c2ccccc2)C(=O)C1=O [PIPERACILLIN]
Escherichia coli [1]
  MIC: > 128 µg/mL
Escherichia coli [2]
  MIC: > 128 µg/mL
Escherichia coli [3]
  MIC: 64 µg/mL
Escherichia coli [4]
  MIC: 64 µg/mL
Escherichia coli [5]
  MIC: > 128 µg/mL
Escherichia coli [6]
  MIC: 64 µg/mL
Escherichia coli [7]
  MIC: 64 µg/mL
Escherichia coli [8]
  MIC: 64 µg/mL
Escherichia coli [9]
  MIC: > 128 µg/mL
Escherichia coli [10]
  MIC: > 128 µg/mL
Escherichia coli [11]
  MIC: > 128 µg/mL
Escherichia coli [12]
  MIC: > 1 µg/mL
Escherichia coli [13]
  MIC: 64 µg/mL
Escherichia coli [14]
  MIC: > 128 µg/mL
Escherichia coli [15]
  MIC: 64 µg/mL
Escherichia coli [16]
  MIC: > 128 µg/mL
Escherichia coli [17]
  MIC: > 128 µg/mL
Escherichia coli [18]
  MIC: > 128 µg/mL
Escherichia coli [19]
  MIC: 64 µg/mL

## CN(C)c1cc(NC(=O)CNC(C)(C)C)c(O)c2c1C[C@H]1C[C@H]3[C@H](N(C)C)C(O)=C(C(N)=O)C(=O)[C@@]3(O)C(O)=C1C2=O [TIGECYCLINE]
Escherichia coli [20]
  MIC: 0.19 µg/mL (≈ 0.324 µM)
Escherichia coli [21]
  MIC: 0.125 µg/mL (≈ 0.213 µM)
Escherichia coli [22]
  MIC: 0.38 µg/mL (≈ 0.649 µM)
Escherichia coli [23]
  MIC: 0.125 µg/mL (≈ 0.213 µM)
Escherichia coli [24]
  MIC: 0.19 µg/mL (≈ 0.324 µM)
Escherichia coli [25]; isolate 360, Urine
  MIC: 0.75 µg/mL (≈ 1.28 µM)
Escherichia coli [26]
  MIC: 0.125 µg/mL (≈ 0.213 µM)
Escherichia coli [27]
  MIC: 0.75 µg/mL (≈ 1.28 µM)
Escherichia coli [28]
  MIC: 0.125 µg/mL (≈ 0.213 µM)
Escherichia coli [29]
  MIC: 0.19 µg/mL (≈ 0.324 µM)
Escherichia coli [30]; isolate 157, Urine
  MIC: 0.38 µg/mL (≈ 0.649 µM)
Escherichia coli [31]
  MIC: 0.19 µg/mL (≈ 0.324 µM)
Escherichia coli [32]
  MIC: 0.125 µg/mL (≈ 0.213 µM)
Escherichia coli [33]
  MIC: 0.19 µg/mL (≈ 0.324 µM)
Escherichia coli [34]
  MIC: 0.19 µg/mL (≈ 0.324 µM)
Escherichia coli [35]
  MIC: 0.19 µg/mL (≈ 0.324 µM)
Escherichia coli [36]
  MIC: 0.125 µg/mL (≈ 0.213 µM)
Escherichia coli [37]
  MIC: 0.125 µg/mL (≈ 0.213 µM)
Escherichia coli [38]
  MIC: 0.38 µg/mL (≈ 0.649 µM)

## COLISTIN
Escherichia coli [20]
  MIC: 0.125 µg/mL
Escherichia coli [21]
  MIC: 0.047 µg/mL
Escherichia coli [22]
  MIC: 0.047 µg/mL
Escherichia coli [23]
  MIC: 0.047 µg/mL
Escherichia coli [24]
  MIC: 0.047 µg/mL
Escherichia coli [25]
  MIC: 0.19 µg/mL
Escherichia coli [26]
  MIC: 0.19 µg/mL
Escherichia coli [27]
  MIC: 0.125 µg/mL
Escherichia coli [28]
  MIC: 0.047 µg/mL
Escherichia coli [29]
  MIC: 0.125 µg/mL
Escherichia coli [30]
  MIC: 0.125 µg/mL
Escherichia coli [31]
  MIC: 0.19 µg/mL
Escherichia coli [32]
  MIC: 0.094 µg/mL
Escherichia coli [33]
  MIC: 0.125 µg/mL
Escherichia coli [34]
  MIC: 0.047 µg/mL
Escherichia coli [35]
  MIC: 0.047 µg/mL
Escherichia coli [36]
  MIC: 0.38 µg/mL
Escherichia coli [37]
  MIC: 0.047 µg/mL
Escherichia coli [38]
  MIC: 0.19 µg/mL
